The values that follow come from paper PMC4120261 (Biofouling, 2013).

For one assay, the target named is WspR (Pseudomonas aeruginosa, UniProt Q9HXT9). Description: EnzChek pyrophosphate assay. The assay is classed as biochemical. A digest of the protocol:
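C-terminally 6×His-tagged WspR is expressed in E. coli BL21(DE3) in LB with 100 μg ml−1 ampicillin at 37 °C, then induced at A600 1.0 with 1 mM IPTG at 18 °C for 12–16 h. Cells are sonicated and the protein is purified by IMAC (500 mM imidazole elution), then Superdex 200 SEC in 25 mM Tris-HCl pH 7.4, 100 mM NaCl, 1 mM DTT. Pyrophosphate released from GTP-to-c-di-GMP conversion is read by EnzChek.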

A further assay addresses tDGC-R158A (Thermotoga maritima, UniProt Q9X2A8, R158A). Briefly: EnzChek pyrophosphate assay. The assay is classed as biochemical. To be noted: substrate GTP. In a few lines:
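C-terminally 6×His-tagged T. maritima tDGC-R158A is expressed in E. coli BL21(DE3) with kanamycin at 37 °C and induced at OD600 0.8 with 0.8 mM IPTG at 25 °C for 4 h. It is French-press lysed and purified on Ni-NTA with a 20–500 mM imidazole gradient in Tris-HCl pH 8.0. Pyrophosphate from GTP conversion is read by a high-throughput-adapted EnzChek assay, giving % inhibition versus untreated enzyme.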

With `CC(=O)c1c(O)c(C)c(O)c(Cc2c(O)c3c(c(C(=O)/C=C/c4ccccc4)c2O)OC(C)(C)C=C3)c1O` [LP 1062, (E)-1-[6-[(3-acetyl-2,4,6-trihydroxy-5-methylphenyl)methyl]-5,7-dihydroxy-2,2-dimethyl-2H-1-benzopyran-8-yl]-3-phenyl-2-propen-1-one], the IC50 (as a rule, the concentration needed to halve the response being measured) at WspR came to 73.1 µM.

`CN(CCCn1c2c(c(=O)[nH]c1=O)CSCC2)S(=O)(=O)c1ccc(N)cc1` [LP 4010] showed an IC50 on WspR of 102 µM. Moreover, the “% Inhibition of tDGC-R158A” value at tDGC-R158A (200 µM) was 20.5%.

`Cc1cc2c(C(C)C)c(O)c(O)c(C=O)c2c(O)c1-c1c(C)cc2c(C(C)C)c(O)c(O)c(C=O)c2c1O` [LP 3145, 1,1′,6,6′,7,7′-hexahydroxy-5,5′-diisopropyl-3,3′-dimethyl-2,2′-binaphthalene-8,8′-dicarbaldehyde] yielded an IC50 against WspR of 70.9 µM. That is a double-digit micromolar value.

Turning to `CCOc1ccc(/C=N/NC(=O)c2cc(O)c(O)c(O)c2)cc1CN1CC2CC(C1)c1cccc(=O)n1C2` (stereo not drawn) [LP 3134, N′-((1E)-{4-ethoxy-3-[(8-oxo-1,5,6,8-tetrahydro-2H-1,5-methanopyrido[1,2-a][1,5]diazocin-3(4H)-yl)methyl]phenyl}methylene)-3,4,5-trihydroxybenzohydrazide], at WspR, the IC50 stood at 44.9 µM. Further, on tDGC-R158A (100 µM), the “% Inhibition of tDGC-R158A” value was 72.1%.
